Columns and labels:
Type in all cases: cell-based
HCT-116 cells = assay: CCK-8 anti-proliferation assay, HCT-116; conditions: Homo sapiens, HCT-116, 72 h, read-out: IC50 HCT-116, HCT-116 cells, 72 h, CCK-8
Method in brief: (§1)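 HCT-116 and HCT-15 were grown in McCoy's 5A, and NCM-460 in RPMI 1640, each with 10% FBS and 1% penicillin-streptomycin at 37 °C, 5% CO2. Cells were seeded at 4 × 10^3 per well overnight, then exposed to graded concentrations of test compound for 72 h. Medium was replaced with fresh medium containing 10% CCK-8; A450 was read after 1 h at 37 °C. […] At least three independent experiments.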

HCT-15 cells = assay: CCK-8 anti-proliferation assay, HCT-15; conditions: Homo sapiens, HCT-15, 72 h, read-out: IC50 HCT-15, HCT-15 cells, 72 h, CCK-8
Method in brief: as §1

HT-29 cells = assay: CCK-8 anti-proliferation assay, HT-29; conditions: Homo sapiens, HT-29, 72 h, read-out: IC50 HT-29, HT-29 cells, 72 h, CCK-8
NCM-460 cells = assay: CCK-8 cytotoxicity, normal colon cell line NCM-460; conditions: Homo sapiens, NCM460, 72 h, read-out: IC50 NCM-460, normal human colon cell line NCM-460, 72 h, CCK-8
Method in brief: as §1

Row | IC50 (HCT-116 cells) [µM] | IC50 (HCT-15 cells) [µM] | IC50 (HT-29 cells) [µM] | SMILES | IC50 (NCM-460 cells) [µM]
1 | 1.38 ± 0.21 | 13.3 ± 2.01 | 3.63 ± 0.611 | O=c1[nH]cc(F)c(=O)[nH]1 [5-FU, 5-fluorouracil, reference compound] | 3.94 ± 1.41
2 |  |  | 45.9 ± 11.1 | CC1(C)C[C@H]2[C@H]1CC[C@]1(C)CCC[C@@]2(n2cc(C(=O)NCCN)nn2)C1 [NC-14] | 
3 | 17.9 ± 1.01 | 11.7 ± 0.85 | 4.02 ± 0.14 | CC1(C)C[C@H]2[C@H]1CC[C@]1(C)CCC[C@@]2(n2cc(C(=O)N3CCNCC3)nn2)C1 [NC-16] | 26.1 ± 3.1
4 | 14.7 ± 1.79 | 14.9 ± 0.98 | 3.17 ± 0.24 | CC1(C)C[C@H]2[C@H]1CC[C@]1(C)CCC[C@@]2(n2cc(C(=O)NC3CCNCC3)nn2)C1 [NC-18] | 18.6 ± 4.58
